Assay results from PMC4136418 (Drug development and industrial pharmacy, 2013).
In brackets after ≈: the same amount, converted by molar mass.

What was measured:
[1] = Solubility in buffers, Vaginal Fluid Simulant and organic solvents; assay type: physicochemical
[2] = Dynamic vapor sorption; assay type: physicochemical; details: 25°C/80% RH
Summary of the method: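 Test compound powder (about 7 mg) is dried at 0% RH for at least 2 h at 40 °C. Sorption then runs isothermally at 25 °C, with RH stepped from 0 to 90% and back to 0%.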

[3] = Stability study; assay type: physicochemical; details: all test conditions: pH 3.0–9.0, 25, 40 or 65 °C, light, 0.02% hydrogen peroxide; up to 21 days
[4] = In vitro cytotoxicity, MTT assay, CaSki cells; assay type: cell-based; details: human
Summary of the method: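 Cells are grown at 37 °C in 5% CO2 with 10% FBS and penicillin-streptomycin: A 431 in DMEM, CaSki in RPMI 1640. They are seeded at 1 × 10^4/well, grown 24 h, then exposed to 1 ng/ml–50 μg/ml compound for 24, 48 or 72 h. Fresh medium plus MTT (5 mg/ml solution) follows for 4 h. Formazan is dissolved in DMSO and read at 595 nm; n = 8.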

[5] = Transport across Caco-2 cell monolayers; assay type: in vitro ADME, human; details: human; for Papp A→B at 2 h, 25 μg/ml: Caco-2, Papp (a–b)
Summary of the method: (§1)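 Caco-2 cells (passages 27–32) are grown on 4.2 cm2 polycarbonate inserts and used on days 21–24 if TEER exceeds 600 Ωcm2. HBSS is buffered with […] (pH 5.5, 6.5) or HEPES (pH 7.4); monolayers are preincubated 20 min. The pH study uses 25 μg/ml apical, basolateral pH 7.4. Bidirectional runs use 2.5–250 μg/ml at pH 7.4. Incubation is 2 h at 37 °C with sampling to 120 min; HPLC gives Papp = (dQ/dt)/(A×C0); n = 3.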

[6] = test system: Caco-2 cell monolayers; assay: Transport across Caco-2 cell monolayers; assay type: in vitro ADME, human
Summary of the method: as §1

[7] = Human ectocervical tissue permeability study; assay type: in vitro ADME
[8] = test system: HIV-1; assay type: cell-based; details: for Anti-HIV activity: drug present at constant levels throughout the HIV infection process, 48 h
[9] = test system: HIV-1; assay type: cell-based; details: 16 h pretreatment, drug removed before HIV exposure
[10] = test system: HIV; details: cited from earlier work

## C#C[C@]1(CO)O[C@@H](n2cnc3c(N)nc(F)nc32)C[C@@H]1O [EFdA, 4′-Ethynyl-2-fluoro-2′-deoxyadenosine]
[1]; PBS, pH 6
  solubility at 120 h: 799 ± 8.7 µg/mL (≈ 2.73 mM)
[1]; Vaginal Fluid Simulant, pH 4.2
  solubility: 887 µg/mL (≈ 3.03 mM)
[1]; acid phthalate buffer, pH 3
  solubility at 120 h: 1510 ± 68.4 µg/mL (≈ 5.14 mM)
[1]; acid phthalate buffer, pH 4
  solubility at 120 h: 1360 ± 48.3 µg/mL (≈ 4.63 mM)
[1]; acid phthalate buffer, pH 4, aqueous buffer, thermodynamic from solid
  solubility at 120 h: 1620 ± 55.9 µg/mL (≈ 5.53 mM)
[1]; from pH 6–9
  Change in solubility: no obvious change in solubility
[1]; pH 7.0 and 9.0
  Change in solubility with increase in ionic strength: statistically significant decrease
[2]
  Moisture absorbed: approximately 10 % w/w
[3]
  Drug remaining: > 95%
[4]
  CC50 at 48 h: 47.8 ± 12.4 µg/mL (≈ 0.163 mM)
  CC50 at 72 h: 41.1 ± 8.78 µg/mL (≈ 0.14 mM)
[5]; Caco-2
  Papp at 2 h: < 1 ×10⁻⁶ cm/s
  efflux ratio at 2 h, 25 μg/ml: 8.01
  efflux ratio at 2 h, 250 μg/ml: 2.74
[5]; apical pH 5.5, basolateral pH 7.4
  Papp A→B at 2 h, 25 μg/ml: 0.367 ×10⁻⁶ cm/s
[5]; apical pH 6.5, basolateral pH 7.4
  Papp A→B at 2 h, 25 μg/ml: 0.436 ×10⁻⁶ cm/s
[5]; Caco-2, pH 7.4, Papp (a–b), 250 μg/ml, pH 7.4 both sides
  Papp A→B at 2 h, 250 μg/ml: 0.595 ×10⁻⁶ cm/s
[6]; 2.5 μg/ml, pH 7.4, HPLC LOD 0.05 μg/ml
  Absorptive transport (a–b), drug in receptor compartment: no EFdA was detected
[6]; high concentration group (250 μg/ml)
  Papp (b-a), fold lower than low and medium concentration treatments: about 2 fold
[7]; female, human, pH 7.4
  Papp at 6 h, 500 μg/ml: 0.834 ×10⁻⁶ cm/s
[7]; human ectocervical tissues pre- and post-treatment
  Tissue morphology after exposure: lack of any significant morphological changes
[8]; cell-based studies
  Selectivity index (CC50/EC50): greater than 1 × 10^3
[8]
  Anti-HIV activity: highly potent inhibitors
[8]; drug present throughout infection
  Potency relative to UC781: about two-fold more potent than UC781
[9]
  Protective or memory effect: retained anti-HIV protection similar to that seen when EFdA was present throughout the infection
[10]
  EC50: ~0.07 nM

## CC(C)=CCOc1cc(NC(=S)c2ccoc2C)ccc1Cl [UC781, reference compound]
[8]
  Anti-HIV activity: highly potent inhibitors
[9]
  Protective or memory effect: substantial diminution of anti-HIV protection
